Assay results: ChEMBL document CHEMBL1121519, “Basic antiinflammatory compounds. N,N',N''-Trisubstituted guanidines” (J Med Chem, 1980)

Key:
Rattus norvegicus [1] = test: Tested for percent enhancement of carrageenan paw edema in rat, administered orally at a dose of one tenth of oral lethal dose in mice; assay type: functional
Summary of the method: (§1)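 1 h later, 0.1 mL of 1% carrageenan was injected into the right hind-paw plantar tissue. Paw swelling was measured by mercury-displacement plethysmometry 3 h after carrageenan, compared with controls.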

[2] = Lethal dose in mice determined by Litchfield and Wilcoxon methods after peroral administration.; assay type: toxicity, organism-based; details: mouse, in vivo, po
Summary of the method: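 Median lethal dose found after oral dosing of mice, four mice per dose level, and calculated by the Litchfield–Wilcoxon method.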

[3] = molecular target: T1, Cyclooxygenase (Bos taurus) (UniProt O62664+O62698); test: Inhibition of prostaglandin synthetase in bovine seminal vesicle microsomes using Beckman liquid scintillation counter at 10 e-5 M; details: Microsome
Rattus norvegicus [4] = test: Total score is the sum of scores obtained in the adjuvant arthritis, acute toxicity, carrageenan edema, and prostaglandin synthetase assay; assay type: functional
Rattus norvegicus [5] = species on record: Rattus norvegicus; test: Average percent inhibition of the swelling of both injected and non injected paw was measured; […]; assay type: functional
Rattus norvegicus [6] = species on record: Rattus norvegicus; test: Tested for inhibition in the rat paw injected with carrageenan.; assay type: functional; design: concentration or dose not given beside the values
Rattus norvegicus [7] = test: Percent inhibition of carrageenan paw edema in rat, administered orally at a dose of one tenth of oral lethal dose in mice; assay type: functional; summary of the method: as §1
[8] = Toxic score (3) was measured as lethal dose in orally administered mice; assay type: toxicity, organism-based; details: mouse, in vivo, po
Summary of the method: (§2)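 Score derived from mouse oral LD50 (Litchfield–Wilcoxon, four mice per dose), in mg/kg: >1000 = 3; 500-1000 = 2; <500 = 1.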

Rattus norvegicus [9] = species on record: Rattus norvegicus; test: Tested for inhibition in the rat paw not injected with […].; assay type: functional; design: concentration or dose not given beside the values
Summary of the method: (§3)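 Adjuvant-induced arthritis, female Lewis rats, six per group: M. butyricum in mineral oil (3 mg/mL, 0.1 mL) injected into right hind paw plantar tissue. Daily oral dosing from adjuvant day to day 28, 10 or 5 (mg/kg)/day according to mouse oral LD50 (≥1000 or <1000 mg/kg). Injected and noninjected paw swelling read by mercury-displacement plethysmometry on day 28.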

[10] = Toxic score (1) was measured as lethal dose in orally administered mice; assay type: toxicity, organism-based; details: in vivo, po; summary of the method: as §2
Rattus norvegicus [11] = species on record: Rattus norvegicus; test: Average percent inhibition (arthritis score)of the swelling of both injected and non injected paw was measured; assay type: functional
Summary of the method: (§4)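 Adjuvant arthritis in inbred female Lewis rats, groups of six, acclimatized 2 weeks. Arthritis induced by injecting 0.1 mL M. butyricum in mineral oil (3 mg/mL) into right hind paw plantar tissue. Oral dosing daily from adjuvant day to day 28: 10 (mg/kg)/day if mouse oral LD50 ≥1000 mg/kg, else 5 (mg/kg)/day. Swelling of injected and noninjected paws measured day 28 by mercury-displacement plethysmometry; mean percent inhibition scored 0–3.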

[12] = molecular target: T1, Cyclooxygenase (Bos taurus); test: Tested for Prostaglandin synthetase inhibition in Bovine seminal vesicle microsomes using Beckman liquid scintillation counter at 10 e-5 M; assay type: functional; details: Microsome
Rattus norvegicus [13] = species on record: Rattus norvegicus; test: Tested for enhancement in the rat paw not injected with carrageenan.; assay type: functional
Rattus norvegicus [14] = species on record: Rattus norvegicus; test: Average percent inhibition (arthritis score=1) of the swelling of both injected and non injected paw was measured;values ranges from: […]-[…]; assay type: functional
Rattus norvegicus [15] = species on record: Rattus norvegicus; test: Average percent inhibition (arthritis score=3) of the swelling of both injected and non injected paw was measured; assay type: functional; summary of the method: as §4
Rattus norvegicus [16] = species on record: Rattus norvegicus; test: Average percent inhibition (arthritis score=1) of the swelling of both injected and non injected paw was measured; […]; assay type: functional
Rattus norvegicus [17] = test: Tested for inhibition at the dose of 5(mg/kg)/day in the rat paw not injected with carrageenan.; assay type: functional; details: in the assay text read “adjuvant” for “carrageenan”; summary of the method: as §3
Rattus norvegicus [18] = species on record: Rattus norvegicus; test: Tested for enhancement in the rat paw injected with carrageenan.; assay type: functional
Rattus norvegicus [19] = species on record: Rattus norvegicus; test: Average percent inhibition (arthritis score=0) of the swelling of both injected and non injected paw was measured; assay type: functional; summary of the method: as §4

Structure (SMILES) | LD50 [2] [mg/kg] | inhibition [3] [%] | Total score (Rattus norvegicus [4]) | Inhibition (Rattus norvegicus [7]) [%] | other results
CC(C)(C)/N=C(/Nc1nccs1)Nc1cccc2ccccc12 | > 1000 | 6.9 |  |  | Enhancement (Rattus norvegicus [1]): 19%
Cc1cc(N/C(=N/C(C)(C)C)Nn2cnnc2)c2ccccc2n1 | > 1000 |  |  |  | Enhancement (Rattus norvegicus [1]): 9%
Cc1cc(N/C(=N/c2ccccc2)Nc2nccs2)c2ccccc2n1 | > 1000 | 83.8 | 10 | 59 | Inhibition (Rattus norvegicus [5]): 49%; Inhibition (Rattus norvegicus [6]): 46%; LD50 [8]: > 1000 mg/kg; Inhibition (Rattus norvegicus [9]): 47%
Cc1cc(N/C(=N/C2CCCCC2)Nc2nc3ccccc3[nH]2)c2ccccc2n1 | > 1000 | 7.2 |  |  | Enhancement (Rattus norvegicus [1]): 13%
CCC(C)(C)/N=C(/Nc1nccs1)Nc1cc(C)nc2ccccc12 | 400 | 100 | 9 | 53 | LD50 [10]: < 500 mg/kg; Inhibition (Rattus norvegicus [11]): >=50%; Inhibition (Rattus norvegicus [6]): 59%; Inhibition (Rattus norvegicus [9]): 55%
Cc1cc(N/C(=N/C(C)(C)C)NC2NC=CS2)c2ccccc2n1 (configuration not stated) | 200 |  |  | 41 | inhibition [12]: 1.3%
CC(C)(C)/N=C(/Nc1nccs1)Nc1cccnc1Cl | > 1000 |  |  | 19 | inhibition [12]: 10.1%
Cc1cc(N/C(=N/C(C)(C)C)Nc2cccs2)c2ccccc2n1 | > 1000 | 37.2 | 8 | 73 | Inhibition (Rattus norvegicus [5]): 29%; Inhibition (Rattus norvegicus [6]): 16%; LD50 [8]: > 1000 mg/kg; Inhibition (Rattus norvegicus [9]): 26%
Cc1cc(N/C(=N/C2CCCCC2)Nc2nc(C)c(C)s2)c2ccccc2n1 | > 1000 | 87.9 | 8 | 54 | Enhancement (Rattus norvegicus [13]): 63%; Inhibition (Rattus norvegicus [11]): <10%; Inhibition (Rattus norvegicus [6]): 7%; LD50 [8]: > 1000 mg/kg
CCOC(=O)c1csc(/N=C(\Nc2cc(C)nc3ccccc23)NC(C)(C)C)n1 | > 1000 | 71.8 |  |  | Enhancement (Rattus norvegicus [1]): 36%
CCCCC/N=C(\Nc1nccs1)Nc1cc(C)nc2ccccc12 | 400 | -37 | 7 | 62 | Enhancement (Rattus norvegicus [13]): 4%; Inhibition (Rattus norvegicus [6]): 19%; Inhibition (Rattus norvegicus [14]): 29%; LD50 [8]: > 1000 mg/kg
Cc1cc(N/C(=N/C2(C)CCCC2)Nc2nccs2)c2ccccc2n1 | 600 | 100 | 7 | 46 | 
Cc1csc(/N=C(\Nc2cc(C)nc3ccccc23)NC(C)(C)C)n1 | 600 | 95.1 | 9 | 31 | Inhibition (Rattus norvegicus [15]): >=50%; Inhibition (Rattus norvegicus [6]): 53%; LD50 [8]: > 1000 mg/kg; Inhibition (Rattus norvegicus [9]): 59%
CCOC(=O)c1cnc(/N=C(\Nc2cc(C)nc3ccccc23)NC2CCCCC2)s1 | > 1000 | 15.6 |  |  | Enhancement (Rattus norvegicus [1]): 16%
CC(C)(C)/N=C(\Nc1nccs1)Nc1ccnc2cc(Cl)ccc12 | > 1000 | 5.5 | 7 | 61 | Inhibition (Rattus norvegicus [6]): 26%; LD50 [8]: > 1000 mg/kg; Inhibition (Rattus norvegicus [9]): 8%
CCOC(=O)c1csc(/N=C(\Nc2cc(C)nc3ccccc23)NC2CCCCC2)n1 | > 1000 | 89.8 | 7 |  | Inhibition (Rattus norvegicus [16]): 29%; Enhancement (Rattus norvegicus [1]): 1%; Inhibition (Rattus norvegicus [6]): 4%; LD50 [8]: > 1000 mg/kg; Inhibition (Rattus norvegicus [9]): 24%
CCCCCCCCCC/N=C(\Nc1nccs1)Nc1cc(C)nc2ccccc12 | > 1000 |  |  | 4 | inhibition [12]: 4.5%
CCCC/N=C(/Nc1nccs1)Nc1cc(C)nc2ccccc12 | 800 | 0.6 | 6 | 89 | Inhibition (Rattus norvegicus [14]): 29%; Inhibition (Rattus norvegicus [17]): 34%
CC(C)(C)/N=C(\Nc1nccs1)Nc1cc(C(F)(F)F)nc2ccccc12 | > 1000 | 75.4 | 7 | 28 | Enhancement (Rattus norvegicus [18]): 6%; Inhibition (Rattus norvegicus [19]): <10%; LD50 [8]: > 1000 mg/kg; Inhibition (Rattus norvegicus [9]): 2%
c1ccc(-c2cc(N/C(=N/C3CCCCC3)Nc3nccs3)c3ccccc3n2)cc1 | > 1000 | 14 |  | 5 | 
CC(C)(C)N=C(Nc1nccs1)Nc1nccs1 | > 1000 | 13.1 |  | 49 | 
CC(C)(C)/N=C(\Nc1ccc2ccccc2c1)Nc1nccs1 | > 1000 | 1.7 |  |  | Enhancement (Rattus norvegicus [1]): 17%

Structure (SMILES) | LD50 [2] [mg/kg] | inhibition [3] [%] | Total score (Rattus norvegicus [4]) | Inhibition (Rattus norvegicus [7]) [%] | other results
Clc1ccc2c(N/C(=N/C3CCCCC3)Nc3nccs3)ccnc2c1 | > 1000 | 21.6 |  | 56 | 
CC(C)(C)/N=C(/Nc1nccs1)Nc1cccc2ncccc12 | > 1000 | 9 |  | 21 | 
Cc1cc(N/C(=N\C(C)(C)C)Nc2nccs2)c2ccccc2n1 | 200 | 100 | 8 | 34 | LD50 [10]: < 500 mg/kg; Inhibition (Rattus norvegicus [15]): >=50%; Inhibition (Rattus norvegicus [17]): 60%
CC(C)(C)/N=C(\Nc1ccccc1)Nc1nccs1 | > 1000 | 6.4 |  | 24 | 
Cc1c(Cl)cccc1N/C(=N\C(C)(C)C)Nc1nccs1 | > 1000 | 9.5 |  | 17 | 
CCC(C)(C)/N=C(\Nc1ncccn1)Nc1nccs1 | > 1000 | 27.5 |  | 20 | 
Cc1cc(N/C(=N/C2CCCCC2)Nc2nnc(S)s2)c2ccccc2n1 | > 1000 | 7 |  | 36 | 
CCC(C)/N=C(/Nc1nccs1)Nc1cc(C)nc2ccccc12 (configuration not stated) | 400 | 10.5 |  | 57 | 
Cc1cc(N/C(=N\CC(C)(C)C)Nc2nccs2)c2ccccc2n1 | 600 | 31.1 | 7 | 66 | Inhibition (Rattus norvegicus [6]): 31%; Inhibition (Rattus norvegicus [14]): 29%; Inhibition (Rattus norvegicus [9]): 29%
CCCCCCCCCCCCCCCCCC/N=C(\Nc1nccs1)Nc1cc(C)nc2ccccc12.Cl | > 1000 | 7 |  | 5 | 
COc1ccc2nccc(N/C(=N/C(C)(C)C)Nc3nccs3)c2c1 | > 1000 | 12.7 |  | 42 | 
Cc1cc(N/C(=N/c2ccccc2C)Nc2nccs2)c2ccccc2n1 | > 1000 | 14.8 |  | 53 | 
Cc1nc2ccccc2c(N/C(=N/C2CCCCC2)Nc2nccs2)c1Cl | > 1000 | 8.1 |  | 19 | 
Cc1cc(NC(=N)NC(C)(C)C)c2ccccc2n1 | 100 | 11.7 |  | 5 | 
CC(C)(C)/N=C(\Nc1ccccn1)Nc1nccs1 | > 1000 | 6.9 |  | 83 | 
Cc1cc(N/C(=N\C(C)CCCC(C)C)Nc2nccs2)c2ccccc2n1 (configuration not stated) | > 1000 | 1.7 |  | 25 | 
CC(C)(C)/N=C(\N)Nc1nccs1.O=C(O)/C=C\C(=O)O | 600 | 29 |  | 54 | 
CC(C)(C)/N=C(/Nc1nccs1)Nc1cccc2cnccc12 | > 1000 | -8.8 |  | 21 | 
Cc1cc(N/C(=N/C2CCCCCC2)Nc2nccs2)c2ccccc2n1 | > 1000 | 34.8 |  | 19 | 
Cc1ccc2nc(C)cc(N/C(=N/C3CCCCC3)Nc3nccs3)c2c1 | > 1000 | 0.6 | 6 | 65 | Enhancement (Rattus norvegicus [18]): 21%; Inhibition (Rattus norvegicus [19]): <10%; LD50 [8]: > 1000 mg/kg; Inhibition (Rattus norvegicus [9]): 0%
Cc1nc2ccccc2cc1N/C(=N\C(C)(C)C)Nc1nccs1 | > 1000 | 2.3 |  | 24 | 
Cc1cc(N/C(=N/C2CCCCC2)Nc2nc3ccccc3s2)c2ccccc2n1 | > 1000 | 76.1 | 6 | 1 | Enhancement (Rattus norvegicus [13]): 4%; Enhancement (Rattus norvegicus [18]): 7%; Inhibition (Rattus norvegicus [19]): <10%; LD50 [8]: > 1000 mg/kg
